From ChEMBL document CHEMBL4396889, “From Inhibition to Degradation: Targeting the Antiapoptotic Protein Myeloid Cell Leukemia 1 (MCL1)” (J Med Chem, 2019)
Activity calls are given as the source filed them. The rule behind the calls is not given here.

Tests used:
[1] = target: T1, Protein cereblon/Induced myeloid leukemia cell differentiation protein Mcl-1 (Homo sapiens) (UniProt Q07820+Q96SW2); test: Protac activity at N-terminal His-tagged human MCL1 expressed in Escherichia coli/Cereblon in human OPM2 cell lysate assessed as ternary complex formation at 500 nM incubated for 4 hrs followed by cell lysate addition after overnight incubation by SDS-PAGE/immunoblot analysis
T1 sequence (Q07820 whole entry, looked up, canonical isoform): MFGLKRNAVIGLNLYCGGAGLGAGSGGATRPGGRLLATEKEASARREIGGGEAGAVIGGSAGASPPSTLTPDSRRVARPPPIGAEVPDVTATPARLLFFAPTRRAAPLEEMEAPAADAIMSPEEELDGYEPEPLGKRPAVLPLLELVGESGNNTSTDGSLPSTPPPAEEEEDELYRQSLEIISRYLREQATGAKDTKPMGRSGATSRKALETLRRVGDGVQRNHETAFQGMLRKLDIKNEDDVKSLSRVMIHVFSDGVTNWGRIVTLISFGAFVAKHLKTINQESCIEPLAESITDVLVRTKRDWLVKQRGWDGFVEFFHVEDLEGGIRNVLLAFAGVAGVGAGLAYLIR
T1 sequence (Q96SW2 whole entry, looked up, canonical isoform): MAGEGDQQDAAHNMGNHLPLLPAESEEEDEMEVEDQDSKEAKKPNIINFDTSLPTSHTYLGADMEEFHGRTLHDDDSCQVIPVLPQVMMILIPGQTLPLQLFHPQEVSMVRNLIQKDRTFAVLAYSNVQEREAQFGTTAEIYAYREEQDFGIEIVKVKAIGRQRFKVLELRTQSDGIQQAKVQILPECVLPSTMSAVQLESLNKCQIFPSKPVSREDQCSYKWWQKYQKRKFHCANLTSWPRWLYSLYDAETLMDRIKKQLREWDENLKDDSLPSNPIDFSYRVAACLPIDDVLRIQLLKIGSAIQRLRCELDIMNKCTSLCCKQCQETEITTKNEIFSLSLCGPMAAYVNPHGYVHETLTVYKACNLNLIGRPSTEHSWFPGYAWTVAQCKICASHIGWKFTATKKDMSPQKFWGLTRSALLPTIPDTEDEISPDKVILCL

[2] = target: T1, Protein cereblon/Induced myeloid leukemia cell differentiation protein Mcl-1 (Homo sapiens); test: Protac activity at Cereblon/MCL1 short isoform in human OPM2 cells assessed as MCL1 short isoform level at 300 nM pre-incubated for 72 hrs followed by cycloheximide addition and measured after 30 mins by immunoblot analysis (reference value: 100%); type: cell-based
In short: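 OPM2 or MM1.S cells were treated for 72 h with compound or DMSO. Cycloheximide was added for the final 30, 60 or 120 min. MCL1 was read by immunoblot and compared with DMSO-treated cells as a normal-turnover reference.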

[3] = target: T1, Protein cereblon/Induced myeloid leukemia cell differentiation protein Mcl-1 (Homo sapiens); test: Protac activity at Cereblon/MCL1 long isoform in wild type human OPM2 cells assessed as protein abundance at 50 nM after 48 hrs by immunoblot analysis relative to control; type: cell-based
In short: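 OPM2 multiple myeloma cells, wild type or CRBN-knockout, were treated for 48 h with degrader or DMSO vehicle. MCL1 long and short isoforms were detected by immunoblot and levels compared with DMSO controls.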

- Activity [1]: Active
- Activity [2]: 34%
- Activity [3]: 100%
Compound: Cc1nn(C)c(COc2ccc(N3CCN(S(=O)(=O)N(C)C)CC3)cc2)c1-c1cccc2c(CCCOc3cccc4ccccc34)c(C(=O)O)n(CCN3CCN(C(=O)COc4cccc5c4C(=O)N(C4CCC(=O)NC4=O)C5=O)CC3)c12 (stereo not drawn)
